Screening results as filed in PubChem.
TRPC4 agonist: activators of mouse TRPC4 channel, primary screen, Fluo4 calcium, HEK293 TRPC4beta/mu-opioid cells; Short transient receptor potential channel 4 (Mus musculus), Q9QUQ5; Fluo4 calcium fluorescence; active compounds read high; B-score at 10 µM; 310,000 tested, 0.49% active; AID 2237, 2010;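 active = B-score above 5 SD of library B-scores, and initial fluorescence ratio not above library mean plus 5 SD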;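 note: positive B-score marks a calcium rise read as TRPC4 activation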
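Assay system – TRPC4beta and mu-opioid receptor HEK293 stable cells · Measured by – Fluo4 fluorescence, kinetic · Schedule – dye loading 45 min room temperature, 110 s kinetic read · Read-out – B-scored integrated calcium fluorescence ratio · Controls – buffer and maximal DAMGO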
TRPC6 inhibitor: mouse TRPC6 channel inhibitors, primary screen, cell-based, HEK293, membrane potential dye; Short transient receptor potential channel 6 (Mus musculus), Q61143; ACh-evoked depolarization; active compounds read low; B-score at 10 µM; 310,000 tested, 1.1% active;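 active = B-score under library mean minus 3 SD, initial fluorescence not abnormally high, positive integrated signal ratio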;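 note: B-score derived from integrated fluorescence ratio over the kinetic read; more negative B-score means stronger inhibition of depolarization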
TRPC4 block: inhibitors of mouse TRPC4 channel, primary screen, Fluo4 calcium, HEK293 TRPC4beta/mu-opioid cells; B-score at 10 µM; 300,000 tested, 0.39% active; Short transient receptor potential channel 4 (Mus musculus), Q9QUQ5; AID 2247, 2010; DAMGO-evoked Fluo4 calcium flux; active compounds read low;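 active = B-score over 3 SD under the library average, no early fluorescence shift, positive overall ratio signal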
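material = TRPC4beta/mu-opioid receptor HEK293 cell line | probe or stimulus = sequential submaximal and maximal DAMGO stimulation | compound dosing = one concentration per compound | measured by = Fluo4 Ca2+ flux fluorescence | evaluation = integrated fluorescence ratio relative to baseline, converted to per-well B score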
TRPC6 activator: mouse TRPC6 channel activators, primary screen, cell-based, HEK293, membrane potential dye; Short transient receptor potential channel 6 (Mus musculus), Q61143; AID 2550, 2010; 310,000 tested, 0.13% active; HEK293-TRPC6 membrane potential dye fluorescence; active compounds read high; B-score at 10 µM;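 active = B-score of the integrated fluorescence ratio above library mean plus 3 SD, and starting fluorescence ratio within library mean plus 5 SD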;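 note: higher score means more depolarization so channel activation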
TRPC4 potent: positive allosteric modulators of TRPC4, primary screen, cell-based, mouse TRPC4beta, HEK293 mu-opioid, Fluo-4 calcium. DAMGO EC20, Fluo-4 Ca2+ flux; active compounds read high. B-score at 10 µM. 310,000 tested, 0.42% active;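 active = B-score of calcium response area above 5 SD of library B-scores, with initial fluorescence ratio within 5 SD of library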;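 note: B-score of integrated fluorescence ratio over time as area under calcium response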
CR mimetic SO: reduction of superoxide in aged yeast, primary screen, HTS; superoxide response (% of plate mean), % at 10 µM; 330,000 tested, 0.18% active; S. cerevisiae aged cells, superoxide DHE fluorescence; active compounds read low;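 active = superoxide response under a set limit, about three screen SD below normal, cut at about 65% in these data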;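 note: yeast aged for seven days with compound at 30 °C before DHE staining; 100% = average MFI of all compound-treated wells on the plate with controls excluded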
An asterisk follows results filed as active. Sampled rows, rich in hits. Any-hit rate of the full collection: about 2.3%.

CCOC(=O)C1(CC2CC2)CCN(Cc2cc(Cl)c(O)c(OC)c2)CC1 was read as TRPC4 agonist inactive, TRPC6 inhibitor inactive, TRPC4 block -9*, TRPC6 activator inactive, TRPC4 potent inactive and CR mimetic SO 85.7.
Screening CN(CC(=O)Nc1ccc(F)cc1)C(=O)COC(=O)c1ccccc1 returned TRPC4 agonist inactive, TRPC6 inhibitor inactive, TRPC4 block inactive, TRPC6 activator inactive, TRPC4 potent 106* and CR mimetic SO 108.4.
Screening COc1ccc(C(CNC(=O)Cc2cccs2)N(C)C)cc1 (centres undefined) returned TRPC4 agonist 99*, TRPC6 inhibitor inactive, TRPC4 block inactive, TRPC6 activator inactive, TRPC4 potent inactive and CR mimetic SO 104.5.
`CC(Oc1ccc2c3c(c(=O)oc2c1)CCC3)C(=O)NCc1ccccn1` (centres undefined) gave TRPC4 agonist inactive, TRPC6 inhibitor inactive, TRPC4 block inactive, TRPC6 activator inactive, TRPC4 potent inactive and CR mimetic SO 101.0.
For CCOC(=O)C1(CC2CC2)CCN(Cc2cnc(-c3ccccc3C)nc2)CC1 the results were TRPC4 agonist 118*, TRPC6 inhibitor inactive, TRPC4 block inactive, TRPC6 activator inactive, TRPC4 potent inactive and CR mimetic SO 85.5.
`O=C(NCc1ccco1)c1cnn2c1NC(c1ccc(Br)cc1)CC2C(F)(F)F` (centres undefined) gave TRPC4 agonist inactive, TRPC6 inhibitor inactive, TRPC4 block inactive, TRPC6 activator inactive, TRPC4 potent 13* and CR mimetic SO 109.2.
Screening Cc1cccn2c(CNCCc3ccccn3)c(C(=O)N3CCOCC3)nc12 returned TRPC4 agonist 171*, TRPC6 inhibitor inactive, TRPC4 block inactive, TRPC6 activator inactive, TRPC4 potent inactive and CR mimetic SO 92.9.
For CC(C)CCN1CCN(Cc2ccsc2)CC1CCO (centres undefined) the results were TRPC4 agonist inactive, TRPC6 inhibitor inactive, TRPC4 block -8*, TRPC6 activator inactive, TRPC4 potent inactive and CR mimetic SO 88.0.
CCOC(=O)c1oc2ccccc2c1CN1CCCCC1 was read as TRPC4 agonist inactive, TRPC6 inhibitor inactive, TRPC4 block -6*, TRPC6 activator inactive, TRPC4 potent inactive and CR mimetic SO 101.9.
COc1ccc(NC(C)=O)cc1NC(C)C(=O)Nc1cc(C(F)(F)F)ccc1N1CCOCC1 (centres undefined) was read as TRPC4 agonist inactive, TRPC6 inhibitor inactive, TRPC4 block inactive, TRPC6 activator inactive, TRPC4 potent 27* and CR mimetic SO 111.5.
For COC(=O)C(NC(=O)CCc1nnc2ccc(N3CCC(C)CC3)nn12)C(C)C (centres undefined) the results were TRPC4 agonist inactive, TRPC6 inhibitor inactive, TRPC4 block inactive, TRPC6 activator inactive, TRPC4 potent inactive and CR mimetic SO 100.9.
For CC(C)(C)NC(=O)C(c1ccc(O)cc1)N(Cc1ccco1)C(=O)CCC(=O)Nc1ccccn1 (centres undefined) the results were TRPC4 agonist inactive, TRPC6 inhibitor inactive, TRPC4 block inactive, TRPC6 activator inactive, TRPC4 potent inactive and CR mimetic SO 93.4.
COCCNC(=O)COc1ccc(C)cc1C was read as TRPC4 agonist inactive, TRPC6 inhibitor inactive, TRPC4 block inactive, TRPC6 activator inactive, TRPC4 potent inactive and CR mimetic SO 104.2.
Screening Brc1cc2c(cc1C1Nc3ccccc3C3C=CCC31)OCO2 (centres undefined) returned TRPC4 agonist inactive, TRPC6 inhibitor inactive, TRPC4 block inactive, TRPC6 activator inactive, TRPC4 potent inactive and CR mimetic SO 107.9.
`COc1ccc(S(=O)(=O)Cc2ccc(C(=O)NCC(OC)OC)o2)cc1` gave TRPC4 agonist inactive, TRPC6 inhibitor inactive, TRPC4 block inactive, TRPC6 activator inactive, TRPC4 potent inactive and CR mimetic SO 95.0.
For CCOCCCNC(=O)c1cc2c(=O)n3cccc(C)c3nc2n1C the results were TRPC4 agonist inactive, TRPC6 inhibitor inactive, TRPC4 block inactive, TRPC6 activator inactive, TRPC4 potent inactive and CR mimetic SO 98.5.
